In brackets after ≈: the same amount, converted by molar mass.
Tested on: not listed separately
Test: Chromatographic hydrophobicity index, log D of the compound in phosphate buffer at pH 7.4 by UV-HPLC analysis
Format: physicochemical
Details: not given

SMILES	chromatographic logD
COc1ccc2nc(C)cc(OCc3nc4ccccc4[nH]3)c2c1	3.59
Cc1cc(C)cc(NC(=O)COc2cc(C)nc3ccc(Cl)cc23)c1	6.38
Cc1cc(C)cc(NC(=O)COc2cc(C(F)(F)F)nc3ccc(OC(F)(F)F)cc23)c1	7.96
CCOc1ccc2nc(C(F)(F)F)cc(OCC(=O)Nc3cc(C)cc(C)c3)c2c1	7.55
COc1ccc2c(OCC(=O)Nc3cc(C)cc(C)c3)cc(C)nc2c1	5.59
COc1ccc2nc(C)cc(OCC(=O)Nc3ccc(F)cc3)c2c1	4.49
Cc1cc(C)cc(NC(=O)COc2cc(C)nc3ccc(OC(F)(F)F)cc23)c1	6.79
COc1ccc2nc(C)cc(OCC(=O)Nc3nccs3)c2c1	3.2
CCOc1ccc2nc(C)cc(OCC(=O)Nc3cc(C)cc(C)c3)c2c1	5.98
COc1ccc2nc(C)cc(OCC(=O)Nc3ccc(Cl)c(C(F)(F)F)c3)c2c1	6.22
COc1ccc2nc(C)cc(OCC(=O)Nc3cccnc3)c2c1	2.46
COc1ccc2nc(C)cc(OCC(=O)Nc3cc(OC)c(Cl)cc3OC)c2c1	5.8
COc1ccc2nc(C)cc(OCC(=O)N(C)c3cc(C)cc(C)c3)c2c1	5.47
COc1ccc2nc(C)c(NC(=O)C(=O)Nc3cc(C)cc(C)c3)c(O)c2c1	3.76
COc1ccc2nc(C)cc(OCC(=O)Nc3noc(C)c3C)c2c1	3.3
COc1ccc2nc(C)cc(OCC(=O)Nc3ccccn3)c2c1	3.49
COc1ccc2nc(C)cc(OCC(=O)NC3CONC3=O)c2c1 (stereo not given)	0.79
COc1ccc2nc(C)cc(OCC(=O)Nc3ccc(Br)c(C)c3)c2c1	5.95

Tested on: not listed separately
Test: Cytotoxicity against human HepG2 cells assessed as cell growth inhibition incubated for 48 hrs by CellTiter-Glo reagent based analysis
Format: toxicity
Details: not given
Procedure, shortened: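 HepG2 cells kept in Eagle's MEM with 10% heat-inactivated FBS, 1% NEAA and penicillin/streptomycin, seeded at ~3000 cells/well onto pre-dispensed compound. Incubation was 48 h at 37 °C, 5% CO2. Plates were equilibrated to room temperature, CellTiter-Glo was added, and ATP luminescence was read after 10 min as the viability read-out.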

SMILES	IC50 at 48 h [µM]
COc1ccc2nc(C)cc(OCc3nc4ccccc4[nH]3)c2c1	> 100
Cc1cc(C)cc(NC(=O)COc2cc(C)nc3ccc(Cl)cc23)c1	> 100
Cc1cc(C)cc(NC(=O)COc2cc(C(F)(F)F)nc3ccc(OC(F)(F)F)cc23)c1	> 100
CCOc1ccc2nc(C(F)(F)F)cc(OCC(=O)Nc3cc(C)cc(C)c3)c2c1	> 100
COc1ccc2c(OCC(=O)Nc3cc(C)cc(C)c3)cc(C)nc2c1	50.1
COc1ccc2nc(C)cc(OCC(=O)Nc3ccc(F)cc3)c2c1	63.1
Cc1cc(C)cc(NC(=O)COc2cc(C)nc3ccc(OC(F)(F)F)cc23)c1	> 100
COc1ccc2nc(C)cc(OCC(=O)Nc3nccs3)c2c1	> 100
CCOc1ccc2nc(C)cc(OCC(=O)Nc3cc(C)cc(C)c3)c2c1	> 100
COc1ccc2nc(C)cc(OCC(=O)Nc3ccc(Cl)c(C(F)(F)F)c3)c2c1	79.4
COc1ccc2nc(C)cc(OCC(=O)Nc3cccnc3)c2c1	> 100
COc1ccc2nc(C)cc(OCC(=O)Nc3cc(OC)c(Cl)cc3OC)c2c1	> 100
COc1ccc2nc(C)cc(OCC(=O)N(C)c3cc(C)cc(C)c3)c2c1	50.1
COc1ccc2nc(C)c(NC(=O)C(=O)Nc3cc(C)cc(C)c3)c(O)c2c1	> 100
COc1ccc2nc(C)cc(OCC(=O)Nc3noc(C)c3C)c2c1	> 100
COc1ccc2nc(C)cc(OCC(=O)Nc3ccccn3)c2c1	> 100
COc1ccc2nc(C)cc(OCC(=O)NC3CONC3=O)c2c1 (stereo not given)	> 100
COc1ccc2nc(C)cc(OCC(=O)Nc3ccc(Br)c(C)c3)c2c1	15.8

Tested on: not listed separately
Test: Artificial membrane permeability of the compound incubated for 3 hrs by HPLC analysis
Format: ADME
Details: PAMPA, read-out: permeability

SMILES	Papp at 3 h [×10⁻⁶ cm/s]
Cc1cc(C)cc(NC(=O)COc2cc(C(F)(F)F)nc3ccc(OC(F)(F)F)cc23)c1	< 0.3
CCOc1ccc2nc(C(F)(F)F)cc(OCC(=O)Nc3cc(C)cc(C)c3)c2c1	< 0.3
COc1ccc2nc(C)cc(OCC(=O)Nc3ccc(F)cc3)c2c1	23
Cc1cc(C)cc(NC(=O)COc2cc(C)nc3ccc(OC(F)(F)F)cc23)c1	< 3
COc1ccc2nc(C)cc(OCC(=O)Nc3nccs3)c2c1	112
CCOc1ccc2nc(C)cc(OCC(=O)Nc3cc(C)cc(C)c3)c2c1	< 3
COc1ccc2nc(C)cc(OCC(=O)Nc3cccnc3)c2c1	33
COc1ccc2nc(C)cc(OCC(=O)N(C)c3cc(C)cc(C)c3)c2c1	30
COc1ccc2nc(C)cc(OCC(=O)Nc3noc(C)c3C)c2c1	62.5
COc1ccc2nc(C)cc(OCC(=O)Nc3ccccn3)c2c1	48
COc1ccc2nc(C)cc(OCC(=O)NC3CONC3=O)c2c1 (stereo not given)	< 1

Tested on: not listed separately
Test: Kinetic aqueous solubility of compound in phosphate buffer at pH 7.4 incubated for 1 hrs by CLND assay
Format: physicochemical
Details: read-out: Kinetic_solubility

SMILES	solubility kinetic at 1 h [µM]
COc1ccc2nc(C)cc(OCc3nc4ccccc4[nH]3)c2c1	13 (≈ 4.15 µg/mL)
Cc1cc(C)cc(NC(=O)COc2cc(C)nc3ccc(Cl)cc23)c1	8 (≈ 2.84 µg/mL)
Cc1cc(C)cc(NC(=O)COc2cc(C(F)(F)F)nc3ccc(OC(F)(F)F)cc23)c1	34 (≈ 15.6 µg/mL)
CCOc1ccc2nc(C(F)(F)F)cc(OCC(=O)Nc3cc(C)cc(C)c3)c2c1	< 1
COc1ccc2nc(C)cc(OCC(=O)Nc3ccc(F)cc3)c2c1	104 (≈ 35.4 µg/mL)
COc1ccc2nc(C)cc(OCC(=O)Nc3nccs3)c2c1	54 (≈ 17.8 µg/mL)
COc1ccc2nc(C)cc(OCC(=O)Nc3ccc(Cl)c(C(F)(F)F)c3)c2c1	17 (≈ 7.22 µg/mL)
COc1ccc2nc(C)cc(OCC(=O)Nc3cccnc3)c2c1	32 (≈ 10.3 µg/mL)
COc1ccc2nc(C)cc(OCC(=O)Nc3cc(OC)c(Cl)cc3OC)c2c1	3 (≈ 1.25 µg/mL)
COc1ccc2nc(C)cc(OCC(=O)N(C)c3cc(C)cc(C)c3)c2c1	373 (≈ 136 µg/mL)
COc1ccc2nc(C)c(NC(=O)C(=O)Nc3cc(C)cc(C)c3)c(O)c2c1	10 (≈ 3.79 µg/mL)
COc1ccc2nc(C)cc(OCC(=O)Nc3noc(C)c3C)c2c1	196 (≈ 66.7 µg/mL)
COc1ccc2nc(C)cc(OCC(=O)Nc3ccccn3)c2c1	29 (≈ 9.38 µg/mL)
COc1ccc2nc(C)cc(OCC(=O)NC3CONC3=O)c2c1 (stereo not given)	≥ 166
COc1ccc2nc(C)cc(OCC(=O)Nc3ccc(Br)c(C)c3)c2c1	< 1

Tested on: Mycobacterium tuberculosis
Test: Antimycobacterial activity against Mycobacterium tuberculosis H37Rv ATCC 25618 assessed as inhibition of microbial growth incubated for 6 days by resazurin based assay
Format: functional
Details: H37Rv ATCC 25618, 144 h, time 6 day
Procedure, shortened: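 Ten two-fold dilutions made in neat DMSO, tested in Middlebrook 7H9 with the H37Rv inoculum. Controls: isoniazid from 4 μg/ml as positive control; rifampicin 1 μM as no-growth control. Plates sat sealed at 37 °C without shaking for 6 days.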

SMILES	MIC [µM]
COc1ccc2nc(C)cc(OCc3nc4ccccc4[nH]3)c2c1	16
Cc1cc(C)cc(NC(=O)COc2cc(C)nc3ccc(Cl)cc23)c1	40
Cc1cc(C)cc(NC(=O)COc2cc(C(F)(F)F)nc3ccc(OC(F)(F)F)cc23)c1	> 250
CCOc1ccc2nc(C(F)(F)F)cc(OCC(=O)Nc3cc(C)cc(C)c3)c2c1	> 250
COc1ccc2c(OCC(=O)Nc3cc(C)cc(C)c3)cc(C)nc2c1	> 250
COc1ccc2nc(C)cc(OCC(=O)Nc3ccc(F)cc3)c2c1	12
Cc1cc(C)cc(NC(=O)COc2cc(C)nc3ccc(OC(F)(F)F)cc23)c1	> 250
COc1ccc2nc(C)cc(OCC(=O)Nc3nccs3)c2c1	> 250
CCOc1ccc2nc(C)cc(OCC(=O)Nc3cc(C)cc(C)c3)c2c1	> 250
COc1ccc2nc(C)cc(OCC(=O)Nc3ccc(Cl)c(C(F)(F)F)c3)c2c1	47
COc1ccc2nc(C)cc(OCC(=O)Nc3cccnc3)c2c1	62.5
COc1ccc2nc(C)cc(OCC(=O)Nc3cc(OC)c(Cl)cc3OC)c2c1	> 125
COc1ccc2nc(C)cc(OCC(=O)N(C)c3cc(C)cc(C)c3)c2c1	109
COc1ccc2nc(C)c(NC(=O)C(=O)Nc3cc(C)cc(C)c3)c(O)c2c1	> 125
COc1ccc2nc(C)cc(OCC(=O)Nc3noc(C)c3C)c2c1	187
COc1ccc2nc(C)cc(OCC(=O)Nc3ccccn3)c2c1	15.7
COc1ccc2nc(C)cc(OCC(=O)NC3CONC3=O)c2c1 (stereo not given)	> 125
COc1ccc2nc(C)cc(OCC(=O)Nc3ccc(Br)c(C)c3)c2c1	3.9
